Assay results as given in PubChem BioAssay.
The source made the active and inactive calls.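 How the source made its calls, unless noted: active means viability at or below 10% of carrier control in both of two separate runs; inconclusive means viability at or below 10% in only one of the two runs; inactive means the rest.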

Tests used:
[1] = Her2 expression decrease, cell viability multiplex – SKBR3 breast tumor cells, AlphaScreen, ATP viability, primary screen (AID 461;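 active means Her2 level under about 52% in both replicate screens, with viability over 70% of control, limit read from the data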;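 on Her2 level: lower value means less Her2 protein in the cells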;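 on viability: percent of carrier control wells set as 100% viability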); conditions: SKBR3 Her2 protein level, 18-24 h, measured here: SKBR3 viability, ATP luminescence, at 10 µM
[2] = biological target: Receptor tyrosine-protein kinase erbB-2 (Homo sapiens) (UniProt P04626); assay: as above; conditions: 18-24 h, at 10 µM, stronger effect = lower value
Receptor tyrosine-protein kinase erbB-2 (Homo sapiens), sequence (P04626 whole entry, looked up): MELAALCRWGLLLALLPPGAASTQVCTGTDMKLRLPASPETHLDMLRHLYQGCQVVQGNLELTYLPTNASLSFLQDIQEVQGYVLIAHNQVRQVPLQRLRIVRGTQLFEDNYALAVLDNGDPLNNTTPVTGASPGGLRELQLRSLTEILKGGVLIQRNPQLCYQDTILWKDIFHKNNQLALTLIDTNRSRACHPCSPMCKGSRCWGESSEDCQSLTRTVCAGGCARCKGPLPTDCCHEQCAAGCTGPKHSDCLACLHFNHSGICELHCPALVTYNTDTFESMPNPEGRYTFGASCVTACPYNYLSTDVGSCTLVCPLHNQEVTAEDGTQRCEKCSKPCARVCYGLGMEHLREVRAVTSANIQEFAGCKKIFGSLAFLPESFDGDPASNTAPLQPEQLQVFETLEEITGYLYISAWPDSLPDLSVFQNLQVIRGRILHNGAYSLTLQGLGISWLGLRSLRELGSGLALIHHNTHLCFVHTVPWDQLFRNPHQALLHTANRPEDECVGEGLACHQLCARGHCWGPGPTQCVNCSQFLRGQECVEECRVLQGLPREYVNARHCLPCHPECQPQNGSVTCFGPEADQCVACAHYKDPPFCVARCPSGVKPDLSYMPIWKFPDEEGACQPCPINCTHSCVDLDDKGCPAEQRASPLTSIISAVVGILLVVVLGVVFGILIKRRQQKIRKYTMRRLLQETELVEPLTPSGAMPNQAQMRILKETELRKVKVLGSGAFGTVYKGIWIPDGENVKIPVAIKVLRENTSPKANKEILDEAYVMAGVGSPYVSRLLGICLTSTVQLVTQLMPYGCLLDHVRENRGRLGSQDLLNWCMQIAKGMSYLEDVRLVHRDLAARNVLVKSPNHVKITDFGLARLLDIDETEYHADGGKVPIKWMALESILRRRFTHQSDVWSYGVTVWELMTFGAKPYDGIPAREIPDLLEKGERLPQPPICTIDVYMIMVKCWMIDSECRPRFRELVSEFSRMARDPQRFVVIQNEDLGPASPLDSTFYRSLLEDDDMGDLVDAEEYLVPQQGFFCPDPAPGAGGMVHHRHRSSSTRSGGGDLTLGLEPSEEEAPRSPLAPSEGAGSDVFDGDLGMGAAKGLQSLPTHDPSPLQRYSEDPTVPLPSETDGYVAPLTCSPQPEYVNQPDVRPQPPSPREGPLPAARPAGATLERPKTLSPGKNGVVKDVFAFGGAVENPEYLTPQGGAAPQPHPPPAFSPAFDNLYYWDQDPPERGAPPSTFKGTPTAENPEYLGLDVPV

[3] = reduced viability of SK-BR-3 breast cancer cells – cell-based, 24 h, human, pilot screen (AID 572); conditions: SK-BR-3 viability, CellTiter-Glo luminescence, at 10 µM, stronger effect = lower value;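 further: compound exposure lasted between 18 and 24 h rather than exactly 24 h; 100% = carrier-treated control wells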
[4] = HUVEC growth inhibition – cell-based, human, primary screen (AID 575;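 active means viability at or below 30% in both replicate assays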;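 further: 100% = median of untreated cell wells with 0.1% DMSO on each plate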); conditions: HUVEC proliferation, CellTiter-Glo luminescence, 72 h; at 10 µM; stronger effect = lower value
Method in brief: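 Test system – primary HUVEC, no more than 12 passages · Dosing – one dose, 10 µM final, 0.1% DMSO · Times – 72 h treatment at 37 °C · Measured by – ATP-based CellTiter-Glo luminescent read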

[5] = H69AR cell proliferation blockers – human, duplicate replicates, primary screen (AID 580;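 active means viability at or under a set limit in both replicates, limit being median viability minus 3 SD, cut at about 48% in these data, passing the limit was not always enough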;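 further: 100% = mean luminescence of untreated wells and 0% = no signal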); conditions: H69AR lung tumor cells viability, ATP luminescence, 72 h; at 10 µM; stronger effect = lower value
[6] = MRP1 drug-resistance reversers in H69AR cells – cell-based, doxorubicin co-treatment, pilot screen (AID 601;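 active means viability loss from added drug above about 55%, and viability with drug at most 40%, in both replicates, limit read from the data, passing the limit was not always enough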); conditions: CellTiter-Glo, 72 h, at 10 µM; for differential viability (reversal): stronger effect = higher value
[7] = yeast transport mutant growth inhibition pilot in 384-well plates, post-Golgi transport modulator project (AID 636; in the data active means inhibition above about 31%); conditions: absorbance 615 nm, about 18 h, stronger effect = higher value
[8] = growth suppression of yeast trafficking mutant, preliminary HTS, modulators of trafficking downstream of Golgi apparatus project, 1536-format plate, OD 615 nm (AID 637; in the data active means inhibition above about 30%); conditions: yeast transport mutant growth, absorbance 615 nm, 18 h; stronger effect = higher value
[9] = H69AR cells + 2 uM doxorubicin, measured here: viability with 2 uM doxorubicin, stronger effect = lower value
[10] = H69AR cells, compound alone cytotoxicity

| SMILES | viability [1] [%] | Her2 level [2] | viability [3] | viability [4] | viability [5] | differential viability (reversal) ([6]; H69AR cells + 2 uM doxorubicin) | viability [6, 9] [%] | viability [6, 10] [%] | inhibition [7] | inhibition [8] |
| --- | --- | --- | --- | --- | --- | --- | --- | --- | --- | --- |
| O=C(NC1CCCc2ccccc21)C1CCN(S(=O)(=O)c2cnc[nH]2)CC1 (stereo not given) | 104 | 100% (inactive) | 104% (inactive) | 102% (inactive) | 94.8% (inactive) | -11.3% (inactive) | 106 | 94.8 | -0.79% (inactive) | -3.87% (inactive) |
| CCOC(=O)CSC1=C(C#N)C(=O)NC2(CCCCC2)S1 | 108 | 106% (inactive) | 108% (inactive) | 100% (inactive) | 108% (inactive) | 12.1% (inactive) | 95.9 | 108 | -6.16% (inactive) | -5.24% (inactive) |
| COC(=O)CNC(=O)c1c(C)cc(=O)oc1C | 89.5 | 104% (inactive) | 89.5% (inactive) | 90.3% (inactive) | 97.1% (inactive) | 5.65% (inactive) | 91.4 | 97.1 | -4.27% (inactive) | -8.55% (inactive) |
| CCOc1ccccc1N1CCN(c2nc(N)c(C#N)c(CC#N)c2C#N)CC1 | 108 | 74.5% (inactive) | 108% (inactive) | 70.7% (inactive) | 61.7% (inactive) | -22.8% (inactive) | 84.5 | 61.7 | -4.34% (inactive) | 5.64% (inactive) |
| Cc1cc(C)c(C)c(OCC(=O)NCC2CCCO2)c1 (stereo not given) | 85 | 85.5% (inactive) | 85% (inactive) | 102% (inactive) | 100% (inactive) | 8.32% (inactive) | 91.9 | 100 | -3.38% (inactive) | 0.16% (inactive) |
| CC(=O)N1CCN=C1SCc1c(F)cccc1Cl | 102 | 105% (inactive) | 102% (inactive) | 73.1% (inactive) | 78.8% (inactive) | -5.06% (inactive) | 83.8 | 78.8 | 3.85% (inactive) | -1% (inactive) |
| Cc1cccn2c(=O)c3cc(C#N)c(=O)n(CCCN4CCOCC4)c3nc12 | 88.5 | 85% (inactive) | 88.5% (inactive) | 99.8% (inactive) | 102% (inactive) | 20% (inactive) | 82.2 | 102 | -3.51% (inactive) | 1.83% (inactive) |
| Cc1cc(C)cc(NC(=O)N2CCC(c3nc4ccccc4o3)CC2)c1 | 90.5 | 99% (inactive) | 90.5% (inactive) | 88.9% (inactive) | 94.9% (inactive) | 1.69% (inactive) | 93.2 | 94.9 | -4.8% (inactive) | 1.8% (inactive) |
| O=C(NCc1ccccc1)N1CCn2c(nc3ccccc32)C1 | 93.5 | 91.5% (inactive) | 93.5% (inactive) | 90.2% (inactive) | 92.9% (inactive) | 14.2% (inactive) | 78.7 | 92.9 | -3.73% (inactive) | 1.15% (inactive) |
| COC(=O)CCCCCNc1ccc(C(=O)OC)cc1N | 107 | 86% (inactive) | 107% (inactive) | 98.5% (inactive) | 91.5% (inactive) | 6.14% (inactive) | 85.4 | 91.5 | -7.16% (inactive) | -6.5% (inactive) |
| CC(C)(C)n1ncc2c(=O)n(CC(=O)c3ccccc3)cnc21 | 95 | 84% (inactive) | 95% (inactive) | 80.2% (inactive) | 84.2% (inactive) | -2.76% (inactive) | 86.9 | 84.2 | -0.39% (inactive) | -3.23% (inactive) |
| COc1ccc(N2CCN(C(c3cccs3)c3nnnn3C3CCCC3)CC2)cc1 (stereo not given) | 90.5 | 95% (inactive) | 90.5% (inactive) | 69.3% (inactive) | 70% (inactive) | -17.6% (inactive) | 87.5 | 70 | -3.25% (inactive) | -5.87% (inactive) |
| N#Cc1c(N2C(=O)C3C4C=CC(C4)C3C2=O)sc2c1CCC2 (stereo not given) | 91.5 | 86.5% (inactive) | 91.5% (inactive) | 91% (inactive) | 90.3% (inactive) | -10.1% (inactive) | 100 | 90.3 | -5.07% (inactive) | -2.62% (inactive) |
| Clc1ccc(-n2ncc3c(NCCCn4ccnc4)ncnc32)cc1 | 87 | 76.5% (inactive) | 87% (inactive) | 91.2% (inactive) | 93.5% (inactive) | 11.3% (inactive) | 82.2 | 93.5 | -5.6% (inactive) | 3.39% (inactive) |
